# Key:
# Homo sapiens = organism: Homo sapiens; assay: Selectivity for human CB2 receptor over human CB1 receptor by cAMP assay
# How it was run: (§1)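 CHO cells stably expressing human CB2 or CB1 were seeded at 5000 cells/well and grown overnight at 37 °C. Compounds were added in stimulation buffer (1 mM IBMX, 0.25% BSA, 10 µM forskolin) for 30 min at 37 °C. cAMP was measured in lysates with a cAMP kit; 100% = forskolin-stimulated cAMP versus level with 200 nM CP-55940. EC50 came from a four-parameter logistic fit; efficacy is relative to CP-55940. Each run was triplicate, at least three times.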
# Cannabinoid receptor 2 [1] = biological target: T1, Cannabinoid receptor 2 (Homo sapiens, UniProt P34972); assay: Agonist activity at human CB2 receptor expressed in CHO cells assessed as inhibition of forskolin-stimulated cAMP level; format: functional, cell-based
# How it was run: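 CHO cells expressing human CB2, 5000 cells/well, incubated overnight at 37 °C. Compounds given in stimulation buffer with 1 mM IBMX, 0.25% BSA and 10 µM forskolin for 30 min at 37 °C. Cells lysed and cAMP read by enzyme-fragment kit. Forskolin-stimulated cAMP versus cAMP with 200 nM CP-55940 defines 100%. EC50 from four-parameter logistic fit. Triplicate, at least three runs.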
# Cannabinoid receptor 2 [2] = biological target: T1, Cannabinoid receptor 2; assay: Agonist activity at human CB2 receptor expressed in CHO cells assessed as inhibition of forskolin-stimulated cAMP level relative to CP-55940; format: functional, cell-based; parameters: Activity: scale not given: the % may be the effect or the level left; how it was run: as §1
# Cannabinoid receptor 2 [3] = biological target: T1, Cannabinoid receptor 2; assay: Displacement of [3H]CP-55940 from human CB2 receptor expressed in HEK cells; format: cell-based, HEK293
# How it was run: (§2)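 SPA binding with HEK membranes expressing human CB1 (2.5 µg/well) or CB2 (2 µg/well) on poly-L-lysine beads. Buffer: 50 mM Tris pH 7.5, 2.5 mM EDTA, 5 mM MgCl2, 0.8% fatty-acid-free BSA. Compounds at 1e-5 to 1e-10 M. [3H]-CP-55940 final 2.5 nM (CB1) or 4 nM (CB2). IC50 from four-parameter logistic fit, converted to Ki by Cheng-Prusoff.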
# Cannabinoid receptor 1 = Cannabinoid receptor 1 (Homo sapiens, UniProt P21554); assay: Displacement of [3H]CP-55940 from human CB1 receptor expressed in HEK cells; format: cell-based, HEK293; how it was run: as §2
# Cannabinoid receptor 1, sequence (P21554 whole entry): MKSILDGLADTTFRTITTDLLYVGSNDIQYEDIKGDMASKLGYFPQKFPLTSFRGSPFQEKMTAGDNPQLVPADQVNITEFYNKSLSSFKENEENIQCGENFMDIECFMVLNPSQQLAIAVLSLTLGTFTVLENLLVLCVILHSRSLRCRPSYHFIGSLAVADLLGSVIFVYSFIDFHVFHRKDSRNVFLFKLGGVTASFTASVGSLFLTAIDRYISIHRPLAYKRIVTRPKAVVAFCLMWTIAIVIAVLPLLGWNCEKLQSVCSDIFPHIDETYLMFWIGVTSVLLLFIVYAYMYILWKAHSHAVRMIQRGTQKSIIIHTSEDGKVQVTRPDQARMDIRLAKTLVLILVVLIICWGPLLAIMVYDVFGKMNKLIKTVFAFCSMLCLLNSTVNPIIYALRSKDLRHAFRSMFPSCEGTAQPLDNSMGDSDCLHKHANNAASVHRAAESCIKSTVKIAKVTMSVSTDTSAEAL
# T1 sequence (P34972 whole entry, the tested form may be a part): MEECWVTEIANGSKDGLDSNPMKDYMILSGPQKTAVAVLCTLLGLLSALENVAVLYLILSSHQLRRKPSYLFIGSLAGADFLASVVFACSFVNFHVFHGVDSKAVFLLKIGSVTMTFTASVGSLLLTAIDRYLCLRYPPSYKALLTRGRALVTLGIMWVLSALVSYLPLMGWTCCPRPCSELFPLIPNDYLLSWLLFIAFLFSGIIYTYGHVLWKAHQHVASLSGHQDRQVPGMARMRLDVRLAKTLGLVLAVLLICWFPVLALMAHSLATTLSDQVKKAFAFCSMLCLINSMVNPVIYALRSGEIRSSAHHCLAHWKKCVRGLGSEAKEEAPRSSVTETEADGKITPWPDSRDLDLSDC
smiles,measurement,setting,value
Cc1ccccc1NC(=O)c1ccc(C)c(S(=O)(=O)N2CCCCC2)c1,Selectivity ratio,Homo sapiens,1.5
same,EC50,Cannabinoid receptor 2 [1],154 nM
same,Activity,Cannabinoid receptor 2 [2],76%
Cc1ccc(C(=O)N2CCC3CCCCC3C2)cc1S(=O)(=O)N1CCC(O)CC1 (stereo not drawn),Selectivity ratio,Homo sapiens,37
same,EC50,Cannabinoid receptor 2 [1],215 nM
same,Activity,Cannabinoid receptor 2 [2],86%
Cc1ccc(C(=O)Nc2ccc3ccccc3n2)cc1S(=O)(=O)N1CCCCC1,EC50,Cannabinoid receptor 2 [1],195 nM
same,Activity,Cannabinoid receptor 2 [2],45%
Cc1ccc(C(=O)N2CCCC3CCCCC32)cc1S(=O)(=O)N1CCCCC1 (stereo not drawn),Selectivity ratio,Homo sapiens,94
same,EC50,Cannabinoid receptor 2 [1],6 nM
same,Activity,Cannabinoid receptor 2 [2],82%
Cc1ccc(C(=O)N2CCC3CCCCC3C2)cc1S(=O)(=O)Nc1ccccc1 (stereo not drawn),EC50,Cannabinoid receptor 2 [1],> 20000 nM
O=C(NCC1CCOCC1)c1cnc(Nc2ccc(Cl)cc2Cl)nc1C(F)(F)F,Selectivity ratio,Homo sapiens,> 470
same,Activity,Cannabinoid receptor 2 [2],95%
O=C(c1ccc(Cl)c(S(=O)(=O)N2CCCC2)c1)N1CCC2CCCCC2C1 (stereo not drawn),Selectivity ratio,Homo sapiens,520
same,EC50,Cannabinoid receptor 2 [1],4 nM
same,Activity,Cannabinoid receptor 2 [2],93%
Cc1ccc(C(=O)N(C)c2ccccc2Cl)cc1S(=O)(=O)N1CCCCC1,EC50,Cannabinoid receptor 2 [1],> 20000 nM
Cc1ccc(C(=O)Nc2ccc(Cl)cc2)cc1S(=O)(=O)N1CCCCC1,EC50,Cannabinoid receptor 2 [1],14100 nM
same,Activity,Cannabinoid receptor 2 [2],117%
Cc1ccc(C(=O)N2CCC3CCCCC3C2)cc1S(=O)(=O)NCC(C)C (stereo not drawn),Selectivity ratio,Homo sapiens,939
same,EC50,Cannabinoid receptor 2 [1],14 nM
same,Activity,Cannabinoid receptor 2 [2],96%
Cc1ccc(C(=O)N2CCC3CCCCC3C2)cc1S(=O)(=O)N1CCS(=O)(=O)CC1 (stereo not drawn),Selectivity ratio,Homo sapiens,7740
same,EC50,Cannabinoid receptor 2 [1],2 nM
same,Activity,Cannabinoid receptor 2 [2],99%
Cc1ccc(C(=O)N2CCC3CCCCC3C2)cc1S(=O)(=O)NC(C)C (stereo not drawn),Selectivity ratio,Homo sapiens,0.1
same,EC50,Cannabinoid receptor 2 [1],2280 nM
same,Activity,Cannabinoid receptor 2 [2],101%
Cc1ccc(C(=O)N2CCC3CCCCC3C2)cc1S(=O)(=O)N1CCSCC1 (stereo not drawn),Selectivity ratio,Homo sapiens,3250
same,EC50,Cannabinoid receptor 2 [1],1 nM
same,Activity,Cannabinoid receptor 2 [2],90%
Cc1ccc(C(=O)Nc2cccc3cccnc23)cc1S(=O)(=O)N1CCCCC1,Selectivity ratio,Homo sapiens,7
same,EC50,Cannabinoid receptor 2 [1],4 nM
same,Activity,Cannabinoid receptor 2 [2],100%
Cc1ccc(C(=O)NC2CCCCC2)cc1S(=O)(=O)N1CCCC1,Selectivity ratio,Homo sapiens,181
same,EC50,Cannabinoid receptor 2 [1],21 nM
same,Activity,Cannabinoid receptor 2 [2],81%
O=C(NC1CCCCC1)c1cccc(S(=O)(=O)N2CCCC2)c1,EC50,Cannabinoid receptor 2 [1],> 20000 nM
CC(C)c1ccc(C(=O)N2CCC3CCCCC3C2)cc1S(=O)(=O)N1CCCC1 (stereo not drawn),Selectivity ratio,Homo sapiens,2860
same,EC50,Cannabinoid receptor 2 [1],0.4 nM
same,Activity,Cannabinoid receptor 2 [2],101%
Cc1ccc(C(=O)N[C@H](C)C2CCCCC2)cc1S(=O)(=O)N1CCCCC1,Selectivity ratio,Homo sapiens,45
same,EC50,Cannabinoid receptor 2 [1],18 nM
same,Activity,Cannabinoid receptor 2 [2],85%
Cc1ccc(C(=O)Nc2cccc(Cl)c2)cc1S(=O)(=O)N1CCCCC1,Selectivity ratio,Homo sapiens,31
same,EC50,Cannabinoid receptor 2 [1],27 nM
same,Activity,Cannabinoid receptor 2 [2],80%
Cc1ccc(C(=O)N2CCC3CCCCC3C2)cc1S(=O)(=O)N1CCCCCC1 (stereo not drawn),Selectivity ratio,Homo sapiens,3280
same,EC50,Cannabinoid receptor 2 [1],2 nM
same,Activity,Cannabinoid receptor 2 [2],100%
Cc1ccc(C(=O)N[C@@H](C)C2CCCCC2)cc1S(=O)(=O)N1CCCCC1,Selectivity ratio,Homo sapiens,2
same,EC50,Cannabinoid receptor 2 [1],5 nM
same,Activity,Cannabinoid receptor 2 [2],73%
Cc1ccc(C(=O)Nc2ccccc2Cl)cc1S(=O)(=O)N1CCCCC1,Selectivity ratio,Homo sapiens,13
same,EC50,Cannabinoid receptor 2 [1],5 nM
same,Activity,Cannabinoid receptor 2 [2],89%
Cc1ccc(C(=O)N2CCC3CCCCC3C2)cc1S(=O)(=O)N1CCCCC1 (stereo not drawn),Selectivity ratio,Homo sapiens,4330
same,EC50,Cannabinoid receptor 2 [1],1.5 nM
same,Activity,Cannabinoid receptor 2 [2],95%
Cc1ccc(C(=O)Nc2ccccc2)cc1S(=O)(=O)N1CCCCC1,Selectivity ratio,Homo sapiens,6
same,EC50,Cannabinoid receptor 2 [1],139 nM
same,Activity,Cannabinoid receptor 2 [2],74%
Cc1ccc(C(=O)N2CCCCC2)cc1S(=O)(=O)N1CCCCC1,Selectivity ratio,Homo sapiens,> 240
same,EC50,Cannabinoid receptor 2 [1],82 nM
same,Emax,Cannabinoid receptor 2 [2],85%
COc1ccc2c(c1)c(CCN1CCOCC1)c(C)n2C(=O)c1cccc(Cl)c1Cl,EC50,Cannabinoid receptor 2 [1],0.65 nM
same,Activity,Cannabinoid receptor 2 [2],44%
COc1ccccc1NC(=O)c1ccc(C)c(S(=O)(=O)N2CCCCC2)c1,Selectivity ratio,Homo sapiens,9
same,EC50,Cannabinoid receptor 2 [1],21 nM
same,Activity,Cannabinoid receptor 2 [2],91%
Cc1ccc(C(=O)NC2CCCCC2)cc1S(=O)(=O)N1CCCCC1,Selectivity ratio,Homo sapiens,24
same,EC50,Cannabinoid receptor 2 [1],14 nM
same,Activity,Cannabinoid receptor 2 [2],86%
Cc1ccc(C(=O)N2CCC3CCCCC3C2)cc1S(=O)(=O)N1CCOCC1 (stereo not drawn),Selectivity ratio,Homo sapiens,2640
same,EC50,Cannabinoid receptor 2 [1],5 nM
same,Activity,Cannabinoid receptor 2 [2],104%
O=C(c1ccc(Cl)c(S(=O)(=O)N2CCCC2)c1)N1CC[C@@H]2CCCC[C@H]2C1 (relative stereo),Selectivity ratio,Homo sapiens,3770
same,EC50,Cannabinoid receptor 2 [1],3 nM
same,Activity,Cannabinoid receptor 2 [2],89%
Cc1ccc(C(=O)N2CC[C@@H]3CCCC[C@H]3C2)cc1S(=O)(=O)N1CCCCC1 (relative stereo),Selectivity ratio,Homo sapiens,6890
same,EC50,Cannabinoid receptor 2 [1],1 nM
same,Activity,Cannabinoid receptor 2 [2],93%
Cc1ccc(C(=O)Nc2nccc3ccccc23)cc1S(=O)(=O)N1CCCCC1,Selectivity ratio,Homo sapiens,25
same,EC50,Cannabinoid receptor 2 [1],1 nM
same,Activity,Cannabinoid receptor 2 [2],98%
Cc1ccc(C(=O)N(C)C2CCCCC2)cc1S(=O)(=O)N1CCCCC1,Selectivity ratio,Homo sapiens,38
same,EC50,Cannabinoid receptor 2 [1],119 nM
same,Activity,Cannabinoid receptor 2 [2],86%
O=C(c1cccc(S(=O)(=O)N2CCCC2)c1)N1CC[C@@H]2CCCC[C@H]2C1 (relative stereo),EC50,Cannabinoid receptor 2 [1],> 20000 nM
Cc1ccc(C(=O)N2CCC3CCCCC3C2)cc1S(=O)(=O)N1CCCC1 (stereo not drawn),Selectivity ratio,Homo sapiens,2240
same,EC50,Cannabinoid receptor 2 [1],4 nM
same,Activity,Cannabinoid receptor 2 [2],94%
Cc1ccc(C(=O)Nc2ccccc2S(C)(=O)=O)cc1S(=O)(=O)N1CCCCC1,Selectivity ratio,Homo sapiens,66
same,EC50,Cannabinoid receptor 2 [1],6 nM
same,Activity,Cannabinoid receptor 2 [2],96%
Cc1ccc(C(=O)N2CCC3CCCCC3C2)cc1S(=O)(=O)N1CCC1 (stereo not drawn),Selectivity ratio,Homo sapiens,> 1500
same,EC50,Cannabinoid receptor 2 [1],13 nM
same,Activity,Cannabinoid receptor 2 [2],94%
Cc1ccc(C(=O)N2CCC3CCCCC3C2)cc1S(=O)(=O)N1CCN(C(C)C)CC1 (stereo not drawn),EC50,Cannabinoid receptor 2 [1],588 nM
same,Activity,Cannabinoid receptor 2 [2],45%
Cc1ccc(C(=O)Oc2cccc3cccnc23)cc1S(=O)(=O)N1CCCCC1,Selectivity ratio,Homo sapiens,1
same,Ki,Cannabinoid receptor 2 [3],4 nM
same,EC50,Cannabinoid receptor 2 [1],< 1 nM
same,Ki,Cannabinoid receptor 1,3 nM
same,Activity,Cannabinoid receptor 2 [2],99%
O=C(NC1CCCCC1)c1ccc(Cl)c(S(=O)(=O)N2CCCC2)c1,Selectivity ratio,Homo sapiens,85
same,EC50,Cannabinoid receptor 2 [1],3 nM
same,Activity,Cannabinoid receptor 2 [2],74%
O=C(c1ccc(C2CCCCC2)c(S(=O)(=O)N2CCCC2)c1)N1CCC2CCCCC2C1 (stereo not drawn),EC50,Cannabinoid receptor 2 [1],> 20000 nM
CC(C)c1ccc(C(=O)NC2CCCCC2)cc1S(=O)(=O)N1CCCC1,Selectivity ratio,Homo sapiens,60
same,EC50,Cannabinoid receptor 2 [1],4 nM
same,Activity,Cannabinoid receptor 2 [2],86%
Cc1ccc(C(=O)Nc2ccccc2C(F)(F)F)cc1S(=O)(=O)N1CCCCC1,Selectivity ratio,Homo sapiens,96
same,EC50,Cannabinoid receptor 2 [1],2 nM
same,Activity,Cannabinoid receptor 2 [2],92%
Cc1ccc(C(=O)NC2(C)CCCCC2)cc1S(=O)(=O)N1CCCCC1,EC50,Cannabinoid receptor 2 [1],18 nM
same,Activity,Cannabinoid receptor 2 [2],58%

# — ChEMBL document CHEMBL1141512, “Arylsulfonamide CB2 receptor agonists: SAR and optimization of CB2 selectivity” (Bioorg Med Chem Lett, 2008)
